Data as given in ChEMBL document CHEMBL4513216, “Probing the Open Global Health Chemical Diversity Library for Multistage-Active Starting Points for Next-Generation Antimalarials” (ACS Infect Dis, 2020).

Assay: Toxicity liver stage against HepG2, at 10uM
Type: cell-based
Parameters: test concentration 10 uM, cell line HepG2-A16-CD81EGFP
Conditions: human, HepG2-A16-CD81EGFP cells; read-out: INHIBITION
In short: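 Uninfected HepG2-A16-CD81EGFP cells, 3 × 10^3 per well, 1536-well, plated on prespotted compound at 10 μM final, parasite-free screening media added to match infected plates; puromycin 10 μM positive, DMSO 0.5% negative; run in parallel with 48 h PbLuc assay at 37 °C, 5% CO2; viability by CellTiter-Glo luminescence, normalized to controls.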

Row | SMILES | cytotoxicity at 10 µM
1 | CC(C)CCN1CC[C@H](c2nnc(Cc3c[nH]c4ccccc34)o2)C1 | 0.167%
2 | O=C(NC1CCS(=O)(=O)C1)c1cn(C2CC2)c(=O)c2ccccc12 (stereo not given) | -5.65%
3 | Cc1cncc(Oc2ccc(CO)cc2)n1 | 5.81%
4 | O=S(=O)(c1ccccc1)N1C[C@@H]2COC[C@]2(COCC2CC2)C1 | 10.2%
5 | CC(C)CNC(=O)N1CCOC2(CCNCC2)C1 | 9.28%
6 | CS(=O)(=O)NCC1OCCc2cn(CC3CC3)nc21 (stereo not given) | 8.19%
7 | c1ccc(CN2CCOC3(CCCN(c4nccs4)C3)C2)cc1 (stereo not given) | 13.7%
8 | Cn1ncc2c1C(COCC1CC1)CN(Cc1cccnc1)C2 (stereo not given) | 11.4%
9 | Cc1c(C)n(Cc2ccncc2)c2nc3c(c(N)c12)CCCC3 | 1.4%
10 | CCc1cc(=O)n(CC(=O)N2CCCCC2)c(-c2cccc(F)c2)n1 | 11.4%
11 | Cn1cc(-c2cc(-c3cnn(C)c3)n(CC(=O)NC3CC3)n2)cn1 | 2.94%
12 | CCn1ccc(-c2cc(C(=O)O)n3ncc(Cl)c3n2)n1 | -3.05%
13 | CN1C(=O)CC[C@@H]2N(C(=O)CCc3cccnc3)CCCC[C@@]21C | 3.82%
14 | CCOc1ccc(CN2CCC(c3nc(C)cc(C)n3)C2)cc1CO (stereo not given) | 2.75%
15 | Cc1ccc(CN2CCc3c(nc4cc(C5CC5)nn4c3O)C2)s1 | -3.69%
16 | CS(=O)(=O)N1CCCC(c2cncc(Nc3ccccn3)n2)C1 (stereo not given) | 0.609%
17 | CC(=O)N1CCCC(Cc2cncc(Br)c2)C1 (stereo not given) | -9.02%
18 | C[C@]1(O)CCN(Cc2cccnc2)C[C@@H]1Oc1cccc(F)c1 | -8.22%
19 | CCCC(=O)N1CCc2nc3cc(OC)c(OC)cc3c(=O)n2CC1 | -13.2%
20 | O=C(NC1CCCCC1)N1CCn2c(nnc2C2CCCN2)C1 (stereo not given) | 0.336%
21 | O=C1CC2(CCN(C(=O)c3ccccc3)C2)Nc2ccccc2N1 (stereo not given) | 9.98%
22 | CN1Cc2ccccc2NC(=O)C12CCNC2 (stereo not given) | 6.75%

Row | SMILES | cytotoxicity at 10 µM
23 | CCN(CC)C(=O)CSc1ncc[nH]1 | -9.94%
24 | Cc1ccc(S(=O)(=O)Nc2ccc(N3CCSCC3)c(C(=O)O)c2)s1 | 3.54%
25 | Cc1ccc(-c2nc(CC(=O)NCC3CCCOC3)cs2)o1 (stereo not given) | -48%
26 | Cc1ncc(S(=O)(=O)Nc2ccnn2C2CCCCC2)[nH]1 | -6.82%
27 | O=C(CSCc1ccccn1)NCC1CCN(C2CC2)C1 (stereo not given) | -14.8%
28 | CC(=O)Nc1ccc(CNCC(O)c2ccc(C)cc2)cc1 (stereo not given) | -0.684%
29 | Cc1cnn(C2CN(c3nc(-c4ccncc4)nc4c3CCC4)C2)c1 | -46%
30 | NC(=O)c1ccc(NC(=O)N2CCN(c3cccs3)CC2)c(F)c1 | 1.97%
31 | COCCOc1ncccc1CNC(=O)N1CCCCCC1 | -36%
32 | CN(C)CCN(Cc1cccnc1)C(=O)c1ccn(-c2ccccc2)n1 | 2.41%
33 | CCCN1CCC(N(C)CCC(=O)Nc2ccccc2SC)CC1 | 15.5%
34 | Cc1csc(CNC(=O)NCC(C)Cn2nc(C)cc2C)n1 (stereo not given) | 3.26%
35 | OC(CNCCn1cccn1)COc1ccc2ccccc2c1 (stereo not given) | -26.4%
36 | O=C(c1sccc1C1CC1)N1CCN(c2cnccn2)CC1 | -2.92%
37 | CN(C)C(=O)Cn1cc(C#N)c(=O)c2cc(Br)ccc21 | 15.7%
38 | CCc1nc2n(n1)CCCC2Nc1nc(C2CC2)ns1 (stereo not given) | 3.03%
39 | Cc1ccc(N2CCCC(N(C)Cc3noc(C4CC4)n3)C2)nn1 (stereo not given) | 1.6%
40 | CSC(C)(C)CNC(=O)NC1CCN(CC2CC2)C1 (stereo not given) | 0.811%
41 | COCc1ccc(C(=O)N(CCC#N)Cc2ccccn2)cc1 | 14%
42 | COC(C)c1noc(CN2CCCNCC2)n1 (stereo not given) | 5.6%
43 | Cc1ccc(C2CCCN2S(=O)(=O)N(C)Cc2cnn(C)c2)o1 (stereo not given) | 15.8%
44 | COc1cccc(SCC(=O)N2CCC(N3CCCC3=O)CC2)c1 | -9.41%

Row | SMILES | cytotoxicity at 10 µM
45 | CC(C)CN1C(=O)C2(CCCC2)NC1c1c[nH]nc1-c1cccnc1 (stereo not given) | 7.76%
46 | Cc1cc(=O)c(C(=O)N2CCN(C)c3ccccc3C2)c[nH]1 | 3.53%
47 | Cc1ccc2c(c1)OCCCC2NCc1nccn1CC(C)C (stereo not given) | -0.77%
48 | CCc1nnnn1Cc1csc(N(C)C(C)=O)n1 | 0.63%
49 | O=C(c1ncncc1Cl)N1CCN(c2ccc(Cl)cc2)CC1 | -2.72%
50 | CCn1c(CN(C)CC(F)(F)F)nc2c(F)cccc21 | -5.35%
51 | Cc1nn(C)cc1C(=O)Nc1cccc(CN2CCC(CO)CC2)c1 | -10.2%
52 | COCCN1C(=O)CC[C@@H]2[C@@H]1CCN2S(=O)(=O)C1CC1 | -98.4%
53 | O=C(c1ccncn1)N1CCC[C@]2(C[C@@H](OCc3ccccn3)CO2)C1 | -72.9%
54 | O=C(c1cscn1)N1CC[C@H]2C[C@@H](c3ccncn3)O[C@@H]2C1 | -76.6%
55 | COc1ccc(-n2cccn2)c(CN2CCC3(CCCN(C)C3=O)C2)c1 (stereo not given) | 10.2%
56 | OC[C@@H]1CCCN1c1ccc(-c2nc(CCc3ccccc3)no2)cn1 | -0.134%
57 | CC(C)c1nc(CN(C)C(=O)Cn2nc3ccccc3n2)no1 | 10.2%
58 | CCn1ncnc1CN1CCOC(Cc2cccc3ccccc23)C1 (stereo not given) | 2.53%
59 | CCN(CC)CCCNc1nccc(-c2cn(C)nc2C)n1 | -2.92%
60 | CC(=O)N1CC2(CCN(c3ccc4ccccc4n3)CC2)CC1C(=O)O (stereo not given) | 5.33%
61 | COc1ccc2c(c1)C(C(=O)N(C)CCc1scnc1C)CC(=O)N2 (stereo not given) | -42.3%
62 | CCC[C@H]1CN(S(=O)(=O)c2cc(C)ccc2F)C[C@@H]1N | 2.33%
63 | CCc1c(C)nn(CCNC(=O)c2cnn[nH]2)c1C | -5.28%
64 | N[C@@H](Cc1c[nH]cn1)C(=O)N1CCC(Oc2ccc(Cl)cc2)CC1 | -2.13%
65 | Cc1nn(C)c(C)c1NC(=O)c1cccc(CN2CCS(=O)(=O)CC2)c1 | -15.8%
66 | CN(Cc1nc(Cc2cccc(C(F)(F)F)c2)no1)C1CCCCC1 | 1.99%

Row | SMILES | cytotoxicity at 10 µM
67 | Cc1ccccc1C(=O)NC[C@@H]1CCN(C(=O)CN2CCCC2)C[C@H]1O | -39.8%
68 | CCc1c(C)nn(CCN2CC3(CCOC3)CCC2=O)c1C (stereo not given) | 1.94%
69 | O=C(Nc1ccc(-n2cccn2)cc1)N1C[C@H](O)[C@@H](N2CCOCC2)C1 | -45.9%
70 | CC(C)(C)c1ccc(-c2n[nH]c3c2CN(CC2CCOC2)CC3)cc1 (stereo not given) | -40.1%
71 | OC1(c2cn(CC3CCN(C4CCSC4)CC3)nn2)CCCC1 (stereo not given) | 0.445%
72 | CCc1cnc(N)nc1NCc1ccc(OC)c(OC)c1 | 3.48%
73 | CC(C)(C)N1CC(C(=O)N2CCN(CCc3ccccc3)CC2)CC1=O (stereo not given) | 23.4%
74 | Cc1nnc(SCc2ccccn2)s1 | -9.13%
75 | Cc1cc(C)n(CNc2nonc2C(N)=O)n1 | -13%
76 | Clc1ccccc1-c1nc(CNC2CCc3ncnn3C2)co1 (stereo not given) | -7.6%
77 | COc1ccc(C(O)CNC(=O)NCCc2csc(C)n2)cc1 (stereo not given) | -6.16%
78 | O=C(C1CCCN1Cc1nc(-c2ccco2)no1)N1CCSCC1 (stereo not given) | -5.8%
79 | CCOc1ccccc1N1CCN(C(=O)c2cc[nH]n2)CC1 | -11%
80 | Cn1cc(C2CCCN2C(=O)COCCOc2ccccc2)cn1 (stereo not given) | -16.3%
81 | Cc1cnn(CC2CN(c3nc4ccccc4o3)CCO2)c1 (stereo not given) | -16.5%
82 | CCc1noc(C(C)N2CCC(N3CCCCC3)CC2)n1 (stereo not given) | -4.8%
83 | NC(=O)C1CCCN(c2ccc(CNC(=O)c3csnn3)cc2)C1 (stereo not given) | -2.18%
84 | COC(=O)C(c1cc(F)ccc1F)N(C)C(=O)c1cnc(C)cn1 (stereo not given) | 0.111%
85 | Cc1nc(C)n(CC2CCCN(CCCc3ccccc3)C2)n1 (stereo not given) | -6.02%
86 | Nc1cc2c(nn1)CCN(C(=O)c1cccc3c1OCCO3)C2 | -8.72%
87 | O=C(NCCn1ccnc1)c1ccn(-c2cccc(F)c2)n1 | -5.28%
88 | CCN(CC1CCOC1)C(=O)Nc1ccc(N2CCCC2)nc1 (stereo not given) | -7.1%

Row | SMILES | cytotoxicity at 10 µM
89 | Cc1cnn(C2CCCN(C(=O)c3cn4cccnc4n3)C2)c1 (stereo not given) | -11.4%
90 | COCCOc1cccc(C(=O)N2CCCC(n3ccnc3C)C2)c1 (stereo not given) | -12%
91 | COc1c(C2CCCN2C(=O)c2c[nH]c3ncccc23)c(C)nn1C (stereo not given) | -6.49%
92 | COc1ccccc1OCC(=O)NS(=O)(=O)c1ccccc1Br | -9.8%
93 | Cc1cc(C[C@@H]2CCC[C@H]2NCc2ccccc2C)on1 | -5.28%
94 | Cc1cc(C(=O)N2CC[C@]3(C[C@@H](OCc4ccccn4)CO3)C2)c(C)o1 | -78.7%
95 | Cc1cc(C(=O)N2CCc3ncc(CN4CCCC4)n3CC2)no1 | -108%
96 | Cc1cc(CN2C[C@@H]3COC[C@]3(CNS(C)(=O)=O)C2)no1 | -71.2%
97 | Cn1cc(CN2C[C@H]3CCN(C(=O)c4cscn4)C[C@H]3C2)cn1 | 4.12%
98 | O=C(c1ccco1)N1C[C@H]2CCCN(Cc3ccoc3)[C@H]2C1 | 0.276%
99 | CC(C)Oc1cccc(CNC(Cc2ccsc2)c2nccs2)c1 (stereo not given) | 0.732%
100 | O=C(NCC1CC1)[C@@H]1CCO[C@@H]2CCN(c3ncccn3)C[C@@H]21 | 7.64%
101 | COc1ncc(C2(O)CCN(Cc3cccc(F)c3F)CC2)c(OC)n1 | -8.33%
102 | O=C([C@H]1C[C@H]2OCC[C@H]2N(CCc2ccccc2)C1)N1CCCO1 | -72.8%
103 | O=C(c1ccc(F)cc1)N1CCN2C[C@H](Oc3cccnc3)C[C@H]2C1 | 3.77%
104 | COc1cc(CNCC(O)c2cccc(F)c2)cc2c1OCO2 (stereo not given) | -6.31%
105 | CC(C)CC(=O)N1C[C@@H]2CCN(c3ncccn3)C[C@@H]2C1 | -1.63%
106 | Cc1ncsc1CN1Cc2cn(C)nc2C(COCC2CC2)C1 (stereo not given) | -67.3%
107 | Cc1occc1C(=O)N1CCOCC2(CCN(C3CCOCC3)C2)C1 (stereo not given) | 1.47%
108 | c1cnc(N2CCCC3(CCN(CC4CC4)C3)C2)nc1 (stereo not given) | -76.9%
109 | CN(Cc1ccco1)[C@@H]1CN(Cc2nccs2)C[C@@H]2CCCO[C@@H]21 | 6.07%
110 | CCN1CCC2(CC1)CC(NCc1ccncc1)c1ccccc1O2 (stereo not given) | 0.254%
